{
  "source": "ChEMBL document CHEMBL1143161",
  "about": "“Non-charged thiamine analogs as inhibitors of enzyme transketolase” (Bioorg Med Chem Lett, 2008)",
  "key": {"[1]": {"tested_on": "CC(=O)Nc1ncc(Cc2csc(CCO)c2C)c(N)n1", "assay": "(§1) Ratio of kcat to Km for thiamine […]", "in_short": "(§2)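 Enzymatic TPPK assay with kcat/Km derived, run in triplicate. The value is the average, with data within 2-fold of the mean.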"}, "[2]": {"tested_on": "Cc1c(Cc2cnc(-c3ccccc3)nc2N)csc1CCO", "assay": "as §1", "in_short": "as §2"}, "[3]": {"tested_on": "Cc1c(Cc2cnc(C(C)C)nc2N)csc1CCO", "assay": "as §1", "in_short": "as §2"}, "[4]": {"tested_on": "Cc1c(Cc2cnc(C(F)(F)F)nc2N)csc1CCO", "assay": "as §1", "in_short": "as §2"}, "[5]": {"tested_on": "Cc1c(Cc2cnc(C3CC3)nc2N)csc1CCO", "assay": "as §1", "in_short": "as §2"}, "Cc1c(Cc2cncnc2N)csc1CCO": {"tested_on": "Cc1c(Cc2cncnc2N)csc1CCO", "assay": "as §1", "in_short": "as §2"}, "[6]": {"tested_on": "Cc1ncc(C[n+]2csc(CCO)c2C)c(N)n1", "assay": "as §1", "in_short": "as §2"}, "[7]": {"tested_on": "Cc1ncc(Cc2c(C)c(CCO)nn2C)c(N)n1", "assay": "as §1", "in_short": "as §2"}, "[8]": {"tested_on": "Cc1ncc(Cc2csc(CCO)c2C)c(N)n1", "assay": "as §1", "in_short": "as §2"}, "[9]": {"tested_on": "Cc1ncc(Cn2c(C)c(CCO)sc2=O)c(N)n1", "assay": "as §1", "in_short": "as §2"}},
  "data": [
    {"substance": "Thiamine pyrophosphokinase 1 (Homo sapiens), Q9H3S4", "values": [
      {"measurement": "kcat/Km", "setting": "[1]", "result": "1.1 10^-6/nM/s"},
      {"measurement": "kcat/Km", "setting": "[2]", "result": "1 10^-6/nM/s"},
      {"measurement": "kcat/Km", "setting": "[3]", "result": "2.4 10^-5/nM/s"},
      {"measurement": "kcat/Km", "setting": "[4]", "result": "8.5 10^-4/nM/s"},
      {"measurement": "kcat/Km", "setting": "[5]", "result": "2.7 10^-5/nM/s"},
      {"measurement": "kcat/Km", "setting": "Cc1c(Cc2cncnc2N)csc1CCO", "result": "1.2 10^-5/nM/s"},
      {"measurement": "kcat/Km", "setting": "[6]", "result": "1.2 10^-5/nM/s"},
      {"measurement": "kcat/Km", "setting": "[7]", "result": "1.9 10^-5/nM/s"},
      {"measurement": "kcat/Km", "setting": "[8]", "result": "3.4 10^-5/nM/s"},
      {"measurement": "kcat/Km", "setting": "[9]", "result": "1 10^-5/nM/s"}
    ]}
  ]
}
